Tests used:
[1] = Inhibition of [3H]25-6981 binding to N-methyl-D-aspartate glutamate receptor 2B of rat brain
[2] = molecular target: T1, Adrenergic receptor alpha-1 (Rattus norvegicus, UniProt P15823+P23944+P43140); test: Binding affinity towards alpha receptor in rat brain using [3H]prazosin as radioligand; format: tissue-based
T1 sequence (P15823 whole entry): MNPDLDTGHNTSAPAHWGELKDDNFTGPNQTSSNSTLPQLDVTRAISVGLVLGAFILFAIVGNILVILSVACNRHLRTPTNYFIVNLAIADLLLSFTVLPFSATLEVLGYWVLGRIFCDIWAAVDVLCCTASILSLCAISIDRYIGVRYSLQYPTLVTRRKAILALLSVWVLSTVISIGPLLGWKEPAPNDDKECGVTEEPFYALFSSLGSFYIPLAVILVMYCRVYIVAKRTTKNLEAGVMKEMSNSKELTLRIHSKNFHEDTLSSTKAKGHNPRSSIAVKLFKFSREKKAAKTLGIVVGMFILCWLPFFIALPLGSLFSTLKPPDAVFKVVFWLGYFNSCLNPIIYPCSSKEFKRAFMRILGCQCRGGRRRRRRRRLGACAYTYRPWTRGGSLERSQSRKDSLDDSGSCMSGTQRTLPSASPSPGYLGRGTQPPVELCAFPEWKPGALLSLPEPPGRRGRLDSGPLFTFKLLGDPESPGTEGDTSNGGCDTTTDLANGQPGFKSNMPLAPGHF
T1 sequence (P23944 whole entry): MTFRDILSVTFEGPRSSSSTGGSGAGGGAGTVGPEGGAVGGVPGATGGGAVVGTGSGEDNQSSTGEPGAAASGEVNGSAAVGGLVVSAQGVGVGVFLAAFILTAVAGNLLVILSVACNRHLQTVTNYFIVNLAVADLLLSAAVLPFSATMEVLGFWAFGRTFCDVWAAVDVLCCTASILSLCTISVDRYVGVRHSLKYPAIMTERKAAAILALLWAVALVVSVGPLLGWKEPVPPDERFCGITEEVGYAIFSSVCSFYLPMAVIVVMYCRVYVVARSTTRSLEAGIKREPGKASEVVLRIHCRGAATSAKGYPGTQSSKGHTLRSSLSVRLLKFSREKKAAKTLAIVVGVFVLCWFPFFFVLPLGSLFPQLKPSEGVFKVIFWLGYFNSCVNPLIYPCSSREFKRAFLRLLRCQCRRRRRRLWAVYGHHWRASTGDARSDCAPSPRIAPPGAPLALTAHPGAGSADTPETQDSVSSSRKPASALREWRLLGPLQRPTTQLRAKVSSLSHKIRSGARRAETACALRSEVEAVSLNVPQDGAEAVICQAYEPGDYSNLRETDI
T1 sequence (P43140 whole entry): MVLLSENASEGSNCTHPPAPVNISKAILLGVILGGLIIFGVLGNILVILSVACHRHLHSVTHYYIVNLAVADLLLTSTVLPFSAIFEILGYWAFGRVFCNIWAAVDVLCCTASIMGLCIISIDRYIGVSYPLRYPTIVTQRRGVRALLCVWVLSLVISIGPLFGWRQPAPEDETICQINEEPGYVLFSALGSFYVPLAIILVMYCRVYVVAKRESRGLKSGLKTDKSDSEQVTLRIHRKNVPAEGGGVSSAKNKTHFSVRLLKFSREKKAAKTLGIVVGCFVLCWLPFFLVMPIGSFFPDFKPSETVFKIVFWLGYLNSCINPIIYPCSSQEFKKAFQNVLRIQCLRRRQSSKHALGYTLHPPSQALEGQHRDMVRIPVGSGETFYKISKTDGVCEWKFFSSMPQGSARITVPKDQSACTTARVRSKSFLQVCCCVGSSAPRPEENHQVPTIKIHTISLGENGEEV

[3] = Binding affinity towards N-methyl-D-aspartate (NMDA) receptor in rat brain using [3H]-25-6981 as radioligand; format: tissue-based
[4] = molecular target: T2, Muscarinic acetylcholine receptor M1 (Rattus norvegicus, UniProt P08482); test: Binding affinity towards Muscarinic acetylcholine receptor M1 in […] using [3H]pirenzepine as radioligand
T2 sequence (P08482 whole entry): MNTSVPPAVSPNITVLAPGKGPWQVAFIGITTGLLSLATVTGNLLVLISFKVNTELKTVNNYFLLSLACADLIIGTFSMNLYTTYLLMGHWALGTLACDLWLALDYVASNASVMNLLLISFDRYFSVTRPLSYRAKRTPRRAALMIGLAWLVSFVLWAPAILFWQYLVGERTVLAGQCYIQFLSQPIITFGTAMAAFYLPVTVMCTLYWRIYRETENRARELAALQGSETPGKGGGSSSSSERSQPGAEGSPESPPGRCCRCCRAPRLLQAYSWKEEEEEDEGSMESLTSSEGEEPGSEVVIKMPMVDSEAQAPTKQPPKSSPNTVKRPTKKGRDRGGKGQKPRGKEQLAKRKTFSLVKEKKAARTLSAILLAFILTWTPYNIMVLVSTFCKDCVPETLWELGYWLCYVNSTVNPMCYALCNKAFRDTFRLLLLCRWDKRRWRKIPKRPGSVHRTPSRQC

[5] = molecular target: T1, Adrenergic receptor alpha-1; test: Binding affinity towards Alpha-1 adrenergic receptor in rat brain using [3H]prazosin; format: tissue-based
Mus musculus = test: In vivo effective dose in mice after intraperitoneal administration using standard sound induced seizures assay; format: functional; conditions: ip
In short: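 DBA/2 mice; compound given intraperitoneally 30 min before sound-induced seizure testing; ED50 in mg/kg.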

[6] = molecular target: T2, Muscarinic acetylcholine receptor M1; test: Binding affinity towards muscarinic acetylcholine receptor M1 in […] using [3H]pirenzepine as radioligand

Compound	Ki [1]	Ki [2]	Ki [3]	Ki [4]	Ki [5]	ED50 (Mus musculus)	Ki [6]
Clc1ccc2c(c1)CCN(c1ccncc1)C2	230 nM	–	–	–	–	–	–
Cc1cc(N2CCc3ccccc3C2)ccn1	–	5700 nM	8 nM	–	–	–	–
Cc1cc(N2CCc3ccccc3C2)c2ccccc2n1	75 nM	–	–	–	–	–	–
Cc1cc(N2CCc3ccccc3C2)cc(NC(=O)CO)n1	–	20000 nM	15 nM	60000 nM	–	–	–
Nc1cc(N2CCc3ccccc3C2)ccn1	–	2100 nM	2 nM	400 nM	–	–	–
OCCNc1cc(N2CCc3ccccc3C2)nc2ccccc12	3.5 nM	–	–	–	430 nM	< 12 mg/kg	–
OCCNc1ccnc(N2CCc3ccccc3C2)c1	2 nM	–	–	–	2300 nM	13 mg/kg	–
CC1CN(c2ccncc2)Cc2ccccc21 (stereo not given)	25 nM	–	–	–	2200 nM	–	900 nM
Cc1cc(N2CCc3ccccc3C2)cc(NCCO)n1	–	3500 nM	2 nM	6800 nM	–	18 mg/kg	–
C[C@@H]([C@H](O)c1ccc(O)cc1)N1CCC(Cc2ccccc2)CC1 [(R,S)-IFENPRODIL]	–	–	–	–	12 nM	16 mg/kg	–
COc1cc2c(cc1OC)CN(c1ccncc1)CC2	28000 nM	–	–	–	–	–	–
Clc1ccc2c(c1)CN(c1ccncc1)CC2	37 nM	–	–	–	1300 nM	–	1000 nM
c1ccc2c(c1)CCN(c1ccnc3ccccc13)C2	29 nM	–	–	–	3200 nM	25 mg/kg	2600 nM
Clc1cccc2c1CCN(c1ccncc1)C2	8 nM	–	–	–	1500 nM	2 mg/kg	660 nM
Cc1cc(N2CCc3ccccc3C2)cc(N)n1	–	1500 nM	4 nM	2600 nM	–	–	–
CCOC(=O)C(=O)Nc1cc(N2CCc3ccccc3C2)cc(C)n1	–	12000 nM	8 nM	11000 nM	–	–	–
Nc1cc(N2CCc3ccccc3C2)c2ccccc2n1	–	120 nM	19 nM	–	–	–	–
OCCNc1cc(N2CCc3ccccc3C2)c2ccccc2n1	–	1700 nM	22 nM	6700 nM	–	–	–
c1ccc2c(c1)CCN(c1ccncc1)C2	8 nM	–	–	–	5800 nM	3 mg/kg	720 nM
Clc1cccc2c1CN(c1ccncc1)CC2	26 nM	–	–	–	3800 nM	–	650 nM

Reference: ChEMBL document CHEMBL1136393, “4-(3,4-dihydro-1H-isoquinolin-2yl)-pyridines and 4-(3,4-dihydro-1H-isoquinolin-2-yl)-quinolines as potent NR1/2B subtype selective NMDA receptor antagonists” (Bioorg Med Chem Lett, 2003)
